Measured values as given in ChEMBL document CHEMBL1124774, “Synthesis and biological activity of some derivatives of rifamycin P” (1990).
Values after ≈ are worked out from the molar mass of the structure shown.

Experiments:
[1] = test system: Haemophilus influenzae; assay: In vitro antibacterial activity of compound against Haemophilus influenzae ATCC 19418; type: functional
[2] = test system: Klebsiella pneumoniae; assay: In vitro antibacterial activity of compound against Klebsiella pneumoniae ISM; type: functional
[3] = test system: Staphylococcus epidermidis; assay: In vitro antibacterial activity of compound against Staphylococcus epidermidis ATCC 12228; type: functional
Outline: (§1)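 Twofold microdilution MIC in Iso-Sensitest broth over 128-0.0001 µg/mL. Inoculum was 10^4 cfu/mL, with incubation at 37 °C for 18-24 h.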

[4] = test system: Escherichia coli; assay: In vitro antibacterial activity of compound against Escherichia coli SKF 12140; type: functional
[5] = test system: Enterococcus faecalis; assay: In vitro antibacterial activity of compound against Streptococcus faecalis ATCC 7080.; type: functional; outline: as §1
[6] = test system: Proteus vulgaris; assay: In vitro antibacterial activity of compound against Proteus vulgaris X19H ATCC 881; type: functional
[7] = test system: Neisseria gonorrhoeae; assay: In vitro antibacterial activity of compound against Neisseria gonorrhoeae ISM 68/126; type: functional
[8] = test system: Staphylococcus aureus; assay: In vitro antibacterial activity of compound against Staphylococcus aureus Tour L 165; type: functional; outline: as §1
[9] = test system: Pseudomonas aeruginosa; assay: In vitro antibacterial activity of compound against Pseudomonas aeruginosa ATCC 10145; type: functional; outline: as §1
[10] = test system: Streptococcus pneumoniae; assay: In vitro antibacterial activity of compound against Streptococcus pneumoniae UC 41; type: functional
Outline: (§2)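 Streptococcal MICs were run by twofold microdilution in Todd-Hewitt broth over 128-0.0001 µg/mL. Inoculum was 10^4 cfu/mL, with incubation at 37 °C for 18-24 h.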

[11] = test system: Mycobacterium tuberculosis; assay: In vitro antibacterial activity of compound against Mycobacterium tuberculosis H37Rv ATCC 9660; type: functional
[12] = test system: Streptococcus pyogenes; assay: In vitro antibacterial activity of compound against Streptococcus pyogenes C 203 SKF 13400; type: functional; outline: as §2
[13] = test system: Staphylococcus aureus; assay: Activity in the murine model (OS route) of Staphylococcus aureus tour septicemia; type: functional
Outline: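 Male and female CD1 mice (18-22 g) were infected ip with S. aureus Tour. The challenge was set so untreated mice died within 48 h. Groups were five mice, dosed once daily for 3 days starting immediately after infection. ED50 was calculated on day 10 from the percentage surviving at each dose.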

[14] = test system: Mycobacterium avium; assay: 50% inhibition of the 20 Mycobacterium (MAC) avium complex clinical isolates; type: functional
Outline: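 Agar-dilution MICs, 2-fold dilutions over 128-0.0001 μg/mL, on Middlebrook 7H10 agar with 2% glycerol and 10% OADC. Organisms from Loevenstein-Jensen slants were grown in 7H9 broth with 0.5% Tween and 10% OADC, adjusted to McFarland no. 1, and spotted with a multipoint inoculator. Plates were sealed and incubated at 22, 30 or 37 °C for 4-20 days depending on strain.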

[15] = test system: Streptococcus pyogenes; assay: Inhibitory concentration of compound against Streptococcus pyogenus septicemia in the mouse, administarted in OS route; type: functional
Outline: (§3)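 Male and female CD1 mice (18-22 g) were infected ip with S. pyogenes C203, with the challenge set so untreated mice died within 48 h. Groups of five received a single treatment immediately after infection. ED50 was calculated from the percentage surviving at each dose on day 10.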

[16] = test system: Streptococcus pyogenes; assay: Inhibitory concentration of compound against Streptococcus pyogenus septicemia in the mouse, administarted in subcutaneous route; type: functional; settings: sc; outline: as §3
[17] = test system: Mycobacterium avium; assay: Minimum inhibitory concentration of compound against 20 Mycobacterium avium complex (MAC) clinical isolates
[18] = test system: Mycobacterium avium; assay: 90% inhibition of the 20 Mycobacterium avium complex (MAC) clinical isolates
[19] = test system: Streptococcus pyogenes; assay: Minimum inhibitory concentration of compound against Streptococcus pyogenus septicemia in the mouse; type: functional

Structure (SMILES)	MIC [1] [µg/mL]	MIC [2] [µg/mL]	MIC [3] [µg/mL]	MIC [4] [µg/mL]	MIC [5] [µg/mL]	MIC [6] [µg/mL]	MIC [7] [µg/mL]	MIC [8] [µg/mL]	MIC [9] [µg/mL]	MIC [10] [µg/mL]	MIC [11] [µg/mL]	MIC [12] [µg/mL]	ED50 [13] [mg/kg]	MIC50 [14] [µg/mL]	ED50 [15] [mg/kg]	ED50 [16] [mg/kg]	MIC [17] [µg/mL]	MIC90 [18] [µg/mL]	MIC [19] [µg/mL]
COC1/C=C/OC2(C)Oc3c(C)c(O)c4c(O)c(c5sc(N6CCCC6)nc5c4c3C2=O)NC(=O)/C(C)=C\C=C\C(C)C(O)C(C)C(O)C(C)C(OC(C)=O)C1C (centres undefined)	0.125 (≈ 0.155 µM)	32 (≈ 39.6 µM)	0.063 (≈ 0.078 µM)	16 (≈ 19.8 µM)	2 (≈ 2.48 µM)	16 (≈ 19.8 µM)	0.5 (≈ 0.619 µM)	0.004 (≈ 0.00495 µM)	8 (≈ 9.9 µM)	0.032 (≈ 0.0396 µM)	2 (≈ 2.48 µM)	0.008 (≈ 0.0099 µM)							
COC1/C=C/OC2(C)Oc3c(C)c(O)c4c(O)c(c5sc(N6CCN(CCO)CC6)nc5c4c3C2=O)NC(=O)/C(C)=C\C=C\C(C)C(O)C(C)C(O)C(C)C(OC(C)=O)C1C (centres undefined)	0.125 (≈ 0.144 µM)	32 (≈ 36.9 µM)	0.125 (≈ 0.144 µM)	8 (≈ 9.23 µM)	4 (≈ 4.61 µM)	16 (≈ 18.5 µM)	0.125 (≈ 0.144 µM)	0.016 (≈ 0.0185 µM)	16 (≈ 18.5 µM)	0.008 (≈ 0.00923 µM)	1 (≈ 1.15 µM)	0.016 (≈ 0.0185 µM)	> 20						
COC1/C=C/OC2(C)Oc3c(C)c(O)c4c(O)c(c5sc(N6CCNCC6)nc5c4c3C2=O)NC(=O)/C(C)=C\C=C\C(C)C(O)C(C)C(O)C(C)C(OC(C)=O)C1C (centres undefined)	0.25 (≈ 0.304 µM)	16 (≈ 19.4 µM)	0.063 (≈ 0.0766 µM)	8 (≈ 9.72 µM)	2 (≈ 2.43 µM)	8 (≈ 9.72 µM)	0.125 (≈ 0.152 µM)	0.125 (≈ 0.152 µM)	8 (≈ 9.72 µM)	0.063 (≈ 0.0766 µM)		0.125 (≈ 0.152 µM)							
CCCCNc1nc2c(s1)c1c(O)c3c(O)c(C)c4c(c32)C(=O)C(C)(O/C=C/C(OC)C(C)C(OC(C)=O)C(C)C(O)C(C)C(O)C(C)/C=C/C=C(/C)C(=O)N1)O4 (centres undefined)	0.125 (≈ 0.154 µM)	64 (≈ 79 µM)	0.016 (≈ 0.0198 µM)	16 (≈ 19.8 µM)	1 (≈ 1.23 µM)	16 (≈ 19.8 µM)	0.125 (≈ 0.154 µM)	0.032 (≈ 0.0395 µM)	8 (≈ 9.88 µM)	0.063 (≈ 0.0778 µM)		0.063 (≈ 0.0778 µM)		32 (≈ 39.5 µM)	> 10	6.6	2 (≈ 2.47 µM)	64 (≈ 79 µM)	0.063 (≈ 0.0778 µM)
COC1/C=C/OC2(C)Oc3c(C)c(O)c4c(O)c(c5sc(N6CCN(c7ccccc7)CC6)nc5c4c3C2=O)NC(=O)/C(C)=C\C=C\C(C)C(O)C(C)C(O)C(C)C(OC(C)=O)C1C (centres undefined)	0.125 (≈ 0.139 µM)	> 128	0.032 (≈ 0.0356 µM)	4 (≈ 4.45 µM)	1 (≈ 1.11 µM)	16 (≈ 17.8 µM)	0.125 (≈ 0.139 µM)	0.008 (≈ 0.0089 µM)	8 (≈ 8.9 µM)	0.004 (≈ 0.00445 µM)	1 (≈ 1.11 µM)	0.032 (≈ 0.0356 µM)							
CCCCN(CCCC)c1nc2c(s1)c1c(O)c3c(O)c(C)c4c(c32)C(=O)C(C)(O/C=C/C(OC)C(C)C(OC(C)=O)C(C)C(O)C(C)C(O)C(C)/C=C/C=C(/C)C(=O)N1)O4 (centres undefined)	1 (≈ 1.15 µM)	> 128	0.125 (≈ 0.144 µM)	> 128	4 (≈ 4.62 µM)	> 128	2 (≈ 2.31 µM)	0.063 (≈ 0.0727 µM)	> 128	0.063 (≈ 0.0727 µM)		0.125 (≈ 0.144 µM)		1 (≈ 1.15 µM)	1.23	1.62	0.25 (≈ 0.289 µM)	2 (≈ 2.31 µM)	0.125 (≈ 0.144 µM)
CCOC(=O)N1CCN(c2nc3c(s2)c2c(O)c4c(O)c(C)c5c(c43)C(=O)C(C)(O/C=C/C(OC)C(C)C(OC(C)=O)C(C)C(O)C(C)C(O)C(C)/C=C/C=C(/C)C(=O)N2)O5)CC1 (centres undefined)	0.125 (≈ 0.14 µM)	32 (≈ 35.8 µM)	0.063 (≈ 0.0704 µM)	16 (≈ 17.9 µM)	4 (≈ 4.47 µM)	16 (≈ 17.9 µM)	0.125 (≈ 0.14 µM)	0.063 (≈ 0.0704 µM)	32 (≈ 35.8 µM)	0.063 (≈ 0.0704 µM)	2 (≈ 2.23 µM)	0.063 (≈ 0.0704 µM)							
COC1/C=C/OC2(C)Oc3c(C)c(O)c4c(O)c(c5sc(N6CCOCC6)nc5c4c3C2=O)NC(=O)/C(C)=C\C=C\C(C)C(O)C(C)C(O)C(C)C(OC(C)=O)C1C (centres undefined)	0.5 (≈ 0.607 µM)	32 (≈ 38.8 µM)	0.063 (≈ 0.0765 µM)	16 (≈ 19.4 µM)	1 (≈ 1.21 µM)	8 (≈ 9.71 µM)	0.125 (≈ 0.152 µM)	0.002 (≈ 0.00243 µM)	16 (≈ 19.4 µM)	0.016 (≈ 0.0194 µM)	2 (≈ 2.43 µM)	0.032 (≈ 0.0388 µM)		32 (≈ 38.8 µM)			> 16	128 (≈ 155 µM)	
